Source: ChEMBL document CHEMBL1130100, “Stabilized analogs of thymopentin. 3. Evaluation of ketomethylene pseudopeptides for antiarthritic properties” (1997)
Values joined by “and” are separate entries in the source; they are usually repeats but may differ in a detail not shown here. Equal entries are not always repeated.

What was measured:
Type in all cases: functional
[1] = test system: Rattus norvegicus; test: extent of paw swelling following treatment with the compound in the rat adjuvant arthritis model observed on day 16 at 0.50 mg/kg dose; details: dose 0.5 mg/kg
How it was run: (§1)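 Rat adjuvant arthritis with iv dosing every second day, starting 2 days before the adjuvant/antigen challenge. Initial doses ranged 0.05 to 0.50 mg/kg, eight rats per dose. Each hind paw was measured by caliper. Swelling minus age-matched normal paw, expressed as % of untreated animals.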

[2] = test system: Mus musculus; test: Extent of paw swelling after treatment with thymopentin-5 (TP-5) compound in mouse type II collagen arthritis at a dosage of 1.0 mg/kg on day 30
How it was run: (§2)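 DBA/1 Lac mice immunized with bovine type II collagen (100 μg) in Freund's complete adjuvant at four to six back sites, then boosted ip (100 μg) on day 21. Dosing was iv in sterile saline every second day from day 19 through day 40, 12 mice per dose. Each hind paw was measured by caliper. Result given as % of untreated swelling after subtracting age-matched normal paw.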

[3] = test system: Mus musculus; test: On set and incidence of arthritis in the Mouse Type II collagen model at 0.5 dose mg/kg on day 37, expressed as number of mice treated out of 12 tested
How it was run: (§3)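 DBA/1 Lac mice sensitized with bovine type II collagen (100 μg) in Freund's complete adjuvant, ip boost (100 μg) on day 21. Freshly dissolved compound in sterile saline was given iv every second day, day 19 through day 40, groups of 12. A mouse was scored arthritic if erythema or edema was present on any digit, paw or appendage. Incidence reported as number positive of 12.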

[4] = test system: Rattus norvegicus; test: extent of paw swelling following treatment with the compound in the rat adjuvant arthritis model observed on day 12 at 0.50 mg/kg dose; details: dose 0.5 mg/kg; how it was run: as §1
[5] = test system: Mus musculus; test: On set and incidence of arthritis in the Mouse Type II collagen model following 0.5 mg/kg on day 30.; how it was run: as §3
[6] = test system: Rattus norvegicus; test: extent of paw swelling following treatment with the compound in the rat adjuvant arthritis model observed on day 19 at 0.50 mg/kg dose; details: dose 0.5 mg/kg; how it was run: as §1
[7] = test system: Mus musculus; test: On set and incidence of arthritis in the Mouse Type II collagen model at 0.5 dose mg/kg on day 44, expressed as number of mice treated out of 12 tested; how it was run: as §3
[8] = test system: Mus musculus; test: On set and incidence of arthritis in the Mouse Type II collagen model at 0.5 dose mg/kg on day 40, expressed as number of mice treated out of 12 tested; how it was run: as §3
[9] = test system: Mus musculus; test: On set and incidence of arthritis in the Mouse Type II collagen model at 0.5 dose mg/kg on day 40, expressed as ratio of number treated to that of control; how it was run: as §3
[10] = test system: Mus musculus; test: On set and incidence of arthritis in the Mouse Type II collagen model at 0.5 dose mg/kg on day 37, expressed as ratio of number treated to that of control; how it was run: as §3
[11] = test system: Mus musculus; test: Extent of paw swelling after treatment with thymopentin-5 (TP-5) compound in the Mouse Type II collagen arthritis at a dosage of 1.0 mg/kg on day 44; how it was run: as §2
[12] = test system: Mus musculus; test: On set and incidence of arthritis in the Mouse Type II collagen model at 0.5 dose mg/kg on day 44, expressed as ratio of number treated to that of control; how it was run: as §3
[13] = test system: Mus musculus; test: Extent of paw swelling after treatment with thymopentin-5 (TP-5) compound in the Mouse Type II collagen arthritis at a dosage of 0.001 mg/kg on day 30; how it was run: as §2
[14] = test system: Mus musculus; test: On set and incidence of arthritis in the Mouse Type II collagen model at 0.5 dose mg/kg on day 40,expressed as number of mice treated out of 12 tested; how it was run: as §3
[15] = test system: Mus musculus; test: 68 Extent of paw swelling after treatment with thymopentin-5 (TP-5) compound in the Mouse Type II collagen arthritis at a dosage of 0.001 mg/kg on day 30; how it was run: as §2
[16] = test system: Mus musculus; test: Extent of paw swelling after treatment with thymopentin-5 (TP-5) compound in the Mouse Type II collagen arthritis at a dosage of 0.01 mg/kg on day 44; how it was run: as §2
[17] = test system: Mus musculus; test: Extent of paw swelling after treatment with thymopentin-5 (TP-5) compound in the Mouse Type II collagen arthritis at a dosage of 0.01 mg/kg on day 30; how it was run: as §2
[18] = test system: Mus musculus; test: Extent of paw swelling after treatment with thymopentin-5 (TP-5) compound in the Mouse Type II collagen arthritis at a dosage of 0.01 mg/kg on day 37; how it was run: as §2
[19] = test system: Mus musculus; test: Extent of paw swelling after treatment with thymopentin-5 (TP-5) compound in the Mouse Type II collagen arthritis at a dosage of 0.501 mg/kg on day 40; details: dose 0.01 mg/kg; in the assay text read “0.01 mg/kg” for “0.501 mg/kg”; how it was run: as §2
[20] = test system: Rattus norvegicus; test: extent of paw swelling following treatment with the compound in the rat adjuvant arthritis model observed on day 16 at 0.050 mg/kg dose; details: dose 0.05 mg/kg; how it was run: as §1
[21] = test system: Rattus norvegicus; test: extent of paw swelling following treatment with the compound in the rat adjuvant arthritis model observed on day 12 at 0.050 mg/kg dose; details: dose 0.05 mg/kg; how it was run: as §1
[22] = test system: Rattus norvegicus; test: extent of paw swelling following treatment with the compound in the rat adjuvant arthritis model observed on day 19 at 0.050 mg/kg dose; details: dose 0.05 mg/kg; how it was run: as §1
[23] = test system: Mus musculus; test: On set and incidence of arthritis in the Mouse Type II collagen model at 0.5 dose mg/kg on day 30, expressed as ratio of number treated to that of control; how it was run: as §3
[24] = test system: Mus musculus; test: Extent of paw swelling after treatment with thymopentin-5 (TP-5) compound in the Mouse Type II collagen arthritis at 1 mg/kg on day 30.; how it was run: as §2
[25] = test system: Mus musculus; test: Extent of paw swelling after treatment with thymopentin-5 (TP-5) compound in the Mouse Type II collagen arthritis at a dosage of 1.0 mg/kg on day 40; how it was run: as §2
[26] = test system: Mus musculus; test: Extent of paw swelling after treatment with thymopentin-5 (TP-5) compound in the Mouse Type II collagen arthritis at a dosage of 1.0 mg/kg on day 37; how it was run: as §2
[27] = test system: Rattus norvegicus; test: extent of paw swelling following treatment with the compound in the rat adjuvant arthritis model observed on day 16 at 0.075 mg/kg dose; how it was run: as §1
[28] = test system: Rattus norvegicus; test: extent of paw swelling following treatment with the compound in the rat adjuvant arthritis model observed on day 12 at 0.075 mg/kg dose; how it was run: as §1
[29] = test system: Rattus norvegicus; test: extent of paw swelling following treatment with the compound in the rat adjuvant arthritis model observed on day 19 at 0.075 mg/kg dose; how it was run: as §1
[30] = test system: Mus musculus; test: Extent of paw swelling after treatment with thymopentin-5 (TP-5) compound in the Mouse Type II collagen arthritis at a dosage of 0.5 mg/kg on day 40; how it was run: as §2
[31] = test system: Mus musculus; test: Extent of paw swelling after treatment with thymopentin-5 (TP-5) compound in the Mouse Type II collagen arthritis at a dosage of 0.5 mg/kg on day 30; how it was run: as §2
[32] = test system: Mus musculus; test: On set and incidence of arthritis in the Mouse Type II collagen model at 0.5 dose mg/kg on day 40, expressed as ratio of number treated to that of control:12 animals tested; how it was run: as §3
[33] = test system: Mus musculus; test: Extent of paw swelling after treatment with thymopentin-5 (TP-5) compound in the Mouse Type II collagen arthritis at a dosage of 0.5 mg/kg on day 37; how it was run: as §2
[34] = test system: Mus musculus; test: Extent of paw swelling after treatment with thymopentin-5 (TP-5) compound in the Mouse Type II collagen arthritis at a dosage of 0.5 mg/kg on day 44; how it was run: as §2

| SMILES | No. of mice [3] | No. of mice [5] | No. of mice [7] | No. of mice [8] | No. of mice [9] | No. of mice [10] | No. of mice [12] | No. of mice ([5]; 0.5 mg/kg) | also measured |
| --- | --- | --- | --- | --- | --- | --- | --- | --- | --- |
| CC(C)C(CC(=O)[C@H](CC(=O)O)NC(=O)C(CCCCN)N(C)C(=O)[C@@H](N)CCCN=C(N)N)C(=O)N[C@@H](Cc1ccccc1)C(=O)O (stereo not given in full) | 4 | 6 | 8 | 8 | – | – | – | – | Paw swelling [1]: 80%; Paw swelling ([2]; 1 mg/kg): 100% and 46% and 53%; Paw swelling [4]: 0%; Paw swelling [6]: 52% |
| CCCC[C@H](NC(=O)[C@@H](N)CCCN=C(N)N)C(=O)N[C@@H](CC(=O)O)C(=O)C[C@H](C)C(=O)O | – | 8 | – | – | 11 | 11 | 12 | – | Paw swelling [11]: 100% |
| CCCC[C@@H](C(=O)N[C@@H](CC(=O)O)C(=O)N[C@H](C(=O)C[C@H](Cc1ccccc1)C(=O)O)C(C)C)N(C)C(=O)[C@@H](N)CCCN=C(N)N | 7 | 7 | 8 | – | – | – | – | – | Paw swelling [13]: 90% and 43%; No. of mice [14]: 7; Paw swelling [15]: 90% |
| CC(C)[C@H](NC(=O)[C@H](CC(=O)O)NC(=O)[C@@H]1CCCN1C(=O)[C@@H](N)CCCN=C(N)N)C(=O)C[C@@H](Cc1ccccc1)C(=O)O (stereo in doubt; 1b-A) | – | – | 9 | 9 | – | – | – | 8 | Paw swelling [16]: 47%; Paw swelling [17]: 62%; Paw swelling [18]: 72%; Paw swelling [19]: 60% |
| CCCC[C@H](NC(=O)[C@@H](N)CCCN=C(N)N)C(=O)N[C@@H](CC(=O)O)C(=O)N[C@H](C(=O)C[C@@H](Cc1ccccc1)C(=O)O)C(C)C (stereo in doubt; 1c-B) | 11 | – | 12 | 11 | – | – | – | 8 | Paw swelling [11]: 100% |
| CCCC[C@H](NC(=O)[C@@H](N)CCCN=C(N)N)C(=O)N[C@@H](CC(=O)O)C(=O)N[C@H](C(=O)C[C@@H](Cc1ccccc1)C(=O)O)C(C)C (stereo in doubt; 1c-A) | 9 | – | 8 | 10 | – | – | – | 5 | Paw swelling [20]: 100%; Paw swelling ([16]; 0.01 mg/kg): 66% and 69% and 70% and 63%; Paw swelling [21]: 0%; Paw swelling [22]: 100% |
| CC(C)[C@H](CC(=O)[C@H](CC(=O)O)NC(=O)[C@H](CCCCN)NC(=O)[C@@H](N)CCCN=C(N)N)C(=O)N[C@@H](Cc1ccccc1)C(=O)O (stereo in doubt; 3a-B) | – | – | – | – | 12 | 11 | 12 | – | No. of mice [23]: 8; Paw swelling [2]: 100% |
| CC(CC(=O)[C@H](CC(=O)O)NC(=O)C(CCCCN)NC(=O)[C@@H](N)CCCN=C(N)N)C(=O)NC(Cc1ccccc1)C(=O)O (stereo in doubt; 3e-B) | – | – | – | – | 10 | 11 | – | 10 | Paw swelling ([2]; 1 mg/kg): 100% and 68% and 77% |
| CCCCC(CC(=O)[C@@H](N)CCCN=C(N)N)C(=O)N[C@@H](CC(=O)O)C(=O)NC(C(=O)N[C@@H](Cc1ccccc1)C(=O)O)C(C)C (stereo not given in full) | – | 3 | – | – | 7 | 7 | 8 | – | Paw swelling [24]: 100% |
| CC(C)[C@H](NC(=O)[C@H](CC(=O)O)NC(=O)[C@@H]1CCCN1C(=O)[C@@H](N)CCCN=C(N)N)C(=O)C[C@@H](Cc1ccccc1)C(=O)O (stereo in doubt; 1b-B) | 9 | – | 11 | 10 | – | – | – | 6 | Paw swelling [25]: 42%; Paw swelling [11]: 53%; Paw swelling [26]: 59%; Paw swelling [24]: 66% |
| CC(CC(=O)[C@H](CC(=O)O)NC(=O)C(CCCCN)NC(=O)[C@@H](N)CCCN=C(N)N)C(=O)NC(Cc1ccccc1)C(=O)O (stereo in doubt; 3e-A) | – | – | – | – | 11 | 9 | 12 | 5 | Paw swelling ([2]; 1 mg/kg): 88% and 57% and 73% and 75% |
| CCCCC(CC(=O)[C@@H](N)CCCN=C(N)N)C(=O)N[C@@H](CC(=O)O)C(=O)NC(C(=O)C[C@H](C(=O)O)C(C)C)C(C)C (stereo in doubt; 1h-B) | – | – | – | – | – | 7 | 9 | 6 | Paw swelling [27]: 100%; Paw swelling [28]: 0%; Paw swelling [29]: 70% |
| CC(C)[C@H](NC(=O)[C@H](CC(=O)O)NC(=O)[C@H](CCCCN)NC(=O)[C@@H](N)CCCN=C(N)N)C(=O)C[C@@H](Cc1ccccc1)C(=O)O | 7 | 5 | 7 | – | – | – | – | – | Paw swelling [30]: 93%; Paw swelling [31]: 100%; No. of mice [32]: 8; Paw swelling [33]: 100%; Paw swelling [34]: 53% |
| CC(C)C(CC(=O)[C@H](CC(=O)O)NC(=O)C(CCCCN)NC(=O)[C@@H](N)CCCN=C(N)N)C(=O)NC(Cc1ccc(O)cc1)C(=O)O (stereo not given in full) | – | 8 | – | – | 12 | 11 | 12 | – | Paw swelling [2]: 100% |
